Shown are actives, neighbours in structure and some others; about 4.3% of the full set was active somewhere.
Rin1 Abl inh – inhibitors of Rin1-Abl protein binding, primary screen, biochemical, TR-FRET. AID 588664, 2011. Tyrosine-protein kinase ABL1 (Homo sapiens) + Ras and Rab interactor 1 (Homo sapiens), …. inhibition, % at 7.35 µM. 360,000 compounds, 0.4% hits; in the data active = inhibition above about 5%, passing the limit was not always enough
PREPL inh – PREPL enzyme inhibitors, primary screen, biochemical, fluorescence polarization; Prolyl endopeptidase-like (Homo sapiens), Q4J6C6; recombinant PREPL, fluorescence polarization activity-based probe; inhibition, % at 5.96 µM; 320,000 compounds, 0.68% hits; AID 2751, 2010; in the data active = inhibition above about 43%;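 note: 0% = enzyme with DMSO and 100% = wells lacking enzyme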
ALR H2O2 inh – inhibitors of human ALR sulfhydryl oxidase, primary screen, biochemical, H2O2 detection, HRP-luminol luminescence, single point; inhibition, % (concentration not given with the values); FAD-linked sulfhydryl oxidase ALR (Homo sapiens), P55789; AID 485317, 2010; purified ALR, DTT oxidation; 290,000 compounds, 3.8% hits;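 active = mean replicate inhibition above about 79%, with every replicate also reaching it, limit read from the data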
Target sequence (P55789 whole entry, looked up): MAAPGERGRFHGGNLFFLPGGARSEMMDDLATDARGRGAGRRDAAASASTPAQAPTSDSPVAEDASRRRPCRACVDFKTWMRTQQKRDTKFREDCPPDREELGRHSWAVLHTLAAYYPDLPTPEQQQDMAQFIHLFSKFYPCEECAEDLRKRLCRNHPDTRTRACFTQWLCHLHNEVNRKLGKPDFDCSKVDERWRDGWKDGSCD
UBC13 inh – UBC13 polyubiquitin chain formation inhibitors, primary screen, biochemical, TR-FRET, uHTS. AID 485273, 2010. Ubiquitin-conjugating enzyme E2 N (Homo sapiens), P61088. inhibition, % at 20 µM. 330,000 compounds, 0.47% hits; in the data active = inhibition above about 45%, passing the limit was not always enough
Target sequence (P61088 whole entry, looked up): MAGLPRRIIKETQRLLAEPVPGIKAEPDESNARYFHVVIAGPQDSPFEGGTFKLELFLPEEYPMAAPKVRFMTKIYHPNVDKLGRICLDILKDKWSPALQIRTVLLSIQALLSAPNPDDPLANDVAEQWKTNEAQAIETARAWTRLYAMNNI
RBBP9 inhibitor – human RBBP9 inhibitors, primary screen, biochemical, fluorescence polarization, FP-Rh probe, HTS; Serine hydrolase RBBP9 (Homo sapiens), O75884; recombinant RBBP9; inhibition, % at 7.94 µM; 220,000 compounds, 0.2% hits; AID 1515, 2009;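 active = inhibition above the campaign mean of all tested compounds plus 3 SD, cut at about 14% in these data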;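 note: plate controls were DMSO wells with RBBP9 for no effect and wells lacking RBBP9 protein for full effect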
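Test system – recombinant human RBBP9 · Input – RBBP9 2.5 µM in dispensing solution, pre-mixing · Medium – Tris buffer pH 8.0, NaCl, Pluronic · Schedule – preincubation 30 min plus labeling 45 min at 25 °C · Measured by – fluorescence polarization · Measure – % inhibition · Controls – DMSO and no-protein wells · Replicates – one well per compound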
SUMO HTRF inh – inhibitors of in vitro SUMOylation cascade, primary screen, biochemical, HTRF, uHTS | 290,000 compounds, 0.36% hits | HTRF SUMOylation assay, SAE1/SAE2 + UBC9 | SUMO-conjugating enzyme UBC9 (Homo sapiens), P63279 | inhibition, % at 35 µM; in the data active = inhibition above about 50%, passing the limit was not always enough
Target sequence (P63279 whole entry, looked up): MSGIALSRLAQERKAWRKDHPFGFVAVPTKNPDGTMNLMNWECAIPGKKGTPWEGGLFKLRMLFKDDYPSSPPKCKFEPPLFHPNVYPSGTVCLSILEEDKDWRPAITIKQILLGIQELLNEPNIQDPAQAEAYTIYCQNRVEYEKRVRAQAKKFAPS
An asterisk follows results filed as active.

For CC(C)c1ccc(-n2c(O)c(/C=N/NC(=O)c3ccccc3O)c(=O)[nH]c2=S)cc1 the results were Rin1 Abl inh -4, PREPL inh 5, ALR H2O2 inh 73, UBC13 inh 0, RBBP9 inhibitor -3 and SUMO HTRF inh 66*.
`Cc1cccc(NP2(=O)NCCCN2)c1` gave Rin1 Abl inh 4.
For NCC(O)c1cc(O)c(O)cc1F (centres undefined) the results were Rin1 Abl inh 2, PREPL inh -9, ALR H2O2 inh 83* and UBC13 inh 38.
`NNC(=O)c1ccc(O)cc1` gave Rin1 Abl inh 3, PREPL inh -1, ALR H2O2 inh 95* and UBC13 inh -4.
Screening C=CC[C@@H](CC/C=C/C=C/CC/C=C\[C@@H]1CSC([C@@H]2C[C@@H]2C)=N1)OC returned Rin1 Abl inh -1, PREPL inh -6 and UBC13 inh 1.
`Cc1ccc(N2C(=O)NC(=O)/C(=C/c3cnn(-c4ccc(C)cc4)c3)C2=O)cc1` gave Rin1 Abl inh 1, PREPL inh -7, ALR H2O2 inh 10, UBC13 inh -12, RBBP9 inhibitor -8 and SUMO HTRF inh 13.
`CCOc1ccc(N2C(=O)/C(=C/c3ccco3)C(=O)NC2=S)cc1` gave Rin1 Abl inh 2, PREPL inh -7, ALR H2O2 inh 98*, UBC13 inh -20 and SUMO HTRF inh 4.
For Fc1cccc(C2NCc3ccccc3-n3cccc32)c1 (centres undefined) the results were Rin1 Abl inh -1, PREPL inh -4, ALR H2O2 inh -3, UBC13 inh 9 and SUMO HTRF inh 4.
Screening Clc1cccc(N2Cc3cc(-c4ccccc4)ccc3-n3nncc3C2)c1 returned Rin1 Abl inh 1.
`CC(C)CC1(CCc2ccccc2)C(=O)NC(=O)NC1=O` gave Rin1 Abl inh 4.
COc1ccc(-n2nnnc2C(c2cccc3ccccc23)N2CCC3(CC2)C(=O)NCN3c2ccccc2)cc1 (centres undefined) was read as Rin1 Abl inh 1.
For Fc1ccc(C(OCCN2CCN(CCCc3ccccc3)CC2)c2ccc(F)cc2)cc1 the results were Rin1 Abl inh -2, PREPL inh -27 and UBC13 inh 49*.
`O=[N+]([O-])c1[nH]cnc1Br` gave Rin1 Abl inh 3.
`CN(C)c1ccc(P(=S)(N(C)C)N(C)C)cc1` gave Rin1 Abl inh -2, PREPL inh 8, ALR H2O2 inh 99*, UBC13 inh -3, RBBP9 inhibitor -2 and SUMO HTRF inh 16.
For CCOc1cc(-c2nc3c(C)cccn3c2NCC2CCCO2)ccc1O (centres undefined) the results were Rin1 Abl inh -5, PREPL inh -14, ALR H2O2 inh 97*, UBC13 inh 17, RBBP9 inhibitor -2 and SUMO HTRF inh 52*.
`CCN(CC)C(=O)c1ccc(NC(=O)C2=C(C)OCCS2)cc1` gave Rin1 Abl inh -1, PREPL inh 4, ALR H2O2 inh -11, UBC13 inh -6 and SUMO HTRF inh 12.
`CN1C(=O)c2ccccc2NC(=O)[C@]12O[C@@H]2c1ccccc1` gave Rin1 Abl inh -2, PREPL inh -4, ALR H2O2 inh 98*, UBC13 inh 6, RBBP9 inhibitor 4 and SUMO HTRF inh 8.
CC12CCC(O)CC1CCC1C2CCC2(C)C(C(=O)CO)CCC12 (centres undefined) was read as Rin1 Abl inh 2.
Cc1cccc(N2C(=O)/C(=C/c3ccc(N4CCN(C)CC4)o3)C(=O)NC2=S)c1C was read as Rin1 Abl inh 4, PREPL inh -11, ALR H2O2 inh 7, UBC13 inh -141, RBBP9 inhibitor 2 and SUMO HTRF inh 3.
COc1ccc(N2CCN(C(CNC(=O)Oc3ccccc3)c3cccnc3)CC2)cc1 (centres undefined) was read as Rin1 Abl inh -3, PREPL inh 27, ALR H2O2 inh 85*, UBC13 inh -1, RBBP9 inhibitor 5 and SUMO HTRF inh -8.
Screening CCN1CCN(c2ccc(N)cc2C)CC1 returned Rin1 Abl inh -5, PREPL inh 11, ALR H2O2 inh 99*, UBC13 inh -5, RBBP9 inhibitor -4 and SUMO HTRF inh 2.
`Oc1cc2c(cc1CN1CCN(c3ccccc3)CC1)CCC2` gave Rin1 Abl inh -1, PREPL inh 21, UBC13 inh 2 and RBBP9 inhibitor -5.
`CCN(CC)S(=O)(=O)c1ccc(C(=O)NC2CN3CCC2CC3)cc1` (centres undefined) gave Rin1 Abl inh 5, PREPL inh 13, UBC13 inh 3 and SUMO HTRF inh 0.
Screening Cc1[nH]c2ccccc2c1/C=N/O returned Rin1 Abl inh -5, PREPL inh -6, ALR H2O2 inh 96*, UBC13 inh 4, RBBP9 inhibitor 0 and SUMO HTRF inh 24.
For O=C1NC(=O)C(=Cc2cc3c(cc2[N+](=O)[O-])OCO3)C(=O)N1 the results were Rin1 Abl inh 0, PREPL inh 7, ALR H2O2 inh 38, UBC13 inh 7, RBBP9 inhibitor -3 and SUMO HTRF inh 99*.
For O=c1ccc2cc(O[C@@H]3O[C@@H](CO)[C@H](O)[C@@H](O)[C@@H]3O)c(O)cc2o1 the results were Rin1 Abl inh -1, PREPL inh 6, ALR H2O2 inh inconclusive, UBC13 inh 22 and SUMO HTRF inh 34.
For Cn1c(O)c(C(=N)COc2ccccc2)c(=O)n(C)c1=O the results were Rin1 Abl inh 2, PREPL inh -4, ALR H2O2 inh 0, UBC13 inh 6, RBBP9 inhibitor -6 and SUMO HTRF inh 2.
Screening O=P1(c2ccccc2)CC=CC1 returned Rin1 Abl inh 1.
For COC(=O)[C@]1(C)C[C@H]1[C@H](NP(=O)(c1ccccc1)c1ccccc1)c1ccccc1 the results were Rin1 Abl inh -1, PREPL inh -3, UBC13 inh -6, RBBP9 inhibitor 0 and SUMO HTRF inh -21.
